Assay results published in ChEMBL document CHEMBL4428077, “Synthesis and Biological Evaluation of N-((1-(4-(Sulfonyl)piperazin-1-yl)cycloalkyl)methyl)benzamide Inhibitors of Glycine Transporter-1” (J Med Chem, 2016).
Active and inactive are the calls of the source. No cut-off for these calls is given here.

What was measured:
[1] = target: T1, Sodium- and chloride-dependent glycine transporter 1 (Homo sapiens, UniProt P48067); experiment: Inhibition of glycine transporter-1B in human JAR cells assessed as reduction in [14C]glycine uptake preincubated for 10 mins followed by [14C]glycine addition measured after 3 hrs by scintillation proximity assay; assay type: cell-based
T1 sequence (P48067 whole entry): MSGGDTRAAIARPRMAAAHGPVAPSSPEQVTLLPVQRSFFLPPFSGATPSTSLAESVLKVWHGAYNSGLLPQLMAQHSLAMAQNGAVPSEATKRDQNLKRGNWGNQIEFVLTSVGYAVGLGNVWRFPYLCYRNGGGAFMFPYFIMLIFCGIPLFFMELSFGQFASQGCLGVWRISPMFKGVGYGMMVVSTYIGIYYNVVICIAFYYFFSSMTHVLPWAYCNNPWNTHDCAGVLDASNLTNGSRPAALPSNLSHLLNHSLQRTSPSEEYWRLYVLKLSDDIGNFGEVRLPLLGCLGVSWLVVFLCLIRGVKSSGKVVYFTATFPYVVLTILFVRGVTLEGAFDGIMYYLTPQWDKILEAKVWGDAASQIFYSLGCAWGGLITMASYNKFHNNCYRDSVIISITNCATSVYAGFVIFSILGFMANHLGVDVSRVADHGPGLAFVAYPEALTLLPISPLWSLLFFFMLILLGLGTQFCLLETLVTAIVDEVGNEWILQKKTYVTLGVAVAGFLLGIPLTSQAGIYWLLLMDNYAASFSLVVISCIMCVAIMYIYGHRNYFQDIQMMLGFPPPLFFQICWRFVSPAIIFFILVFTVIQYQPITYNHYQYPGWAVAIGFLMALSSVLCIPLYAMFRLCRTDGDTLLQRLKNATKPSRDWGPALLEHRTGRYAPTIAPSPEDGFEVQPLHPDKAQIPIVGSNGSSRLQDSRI
Summary of the method: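 Whole-cell SPA in JAR cells, which endogenously express hGlyT-1b. Cells (50,000 per well) were attached overnight in RPMI/10% FBS at 37 °C, 5% CO₂. [¹⁴C]glycine was then added and incubated 3 h at 37 °C. The assay window was set with unlabeled glycine. A reference standard ran on each plate. IC₅₀ values are means of n ≥ 2.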

[2] = target: T2, Sodium- and chloride-dependent glycine transporter 2 (Homo sapiens, UniProt Q9Y345); experiment: Inhibition of human glycine transporter-2 expressed in HEK293 cells assessed as reduction in [14C]glycine uptake preincubated for 10 mins followed by [14C]glycine addition measured after 3 hrs by scintillation proximity assay; assay type: cell-based
T2 sequence (Q9Y345 whole entry): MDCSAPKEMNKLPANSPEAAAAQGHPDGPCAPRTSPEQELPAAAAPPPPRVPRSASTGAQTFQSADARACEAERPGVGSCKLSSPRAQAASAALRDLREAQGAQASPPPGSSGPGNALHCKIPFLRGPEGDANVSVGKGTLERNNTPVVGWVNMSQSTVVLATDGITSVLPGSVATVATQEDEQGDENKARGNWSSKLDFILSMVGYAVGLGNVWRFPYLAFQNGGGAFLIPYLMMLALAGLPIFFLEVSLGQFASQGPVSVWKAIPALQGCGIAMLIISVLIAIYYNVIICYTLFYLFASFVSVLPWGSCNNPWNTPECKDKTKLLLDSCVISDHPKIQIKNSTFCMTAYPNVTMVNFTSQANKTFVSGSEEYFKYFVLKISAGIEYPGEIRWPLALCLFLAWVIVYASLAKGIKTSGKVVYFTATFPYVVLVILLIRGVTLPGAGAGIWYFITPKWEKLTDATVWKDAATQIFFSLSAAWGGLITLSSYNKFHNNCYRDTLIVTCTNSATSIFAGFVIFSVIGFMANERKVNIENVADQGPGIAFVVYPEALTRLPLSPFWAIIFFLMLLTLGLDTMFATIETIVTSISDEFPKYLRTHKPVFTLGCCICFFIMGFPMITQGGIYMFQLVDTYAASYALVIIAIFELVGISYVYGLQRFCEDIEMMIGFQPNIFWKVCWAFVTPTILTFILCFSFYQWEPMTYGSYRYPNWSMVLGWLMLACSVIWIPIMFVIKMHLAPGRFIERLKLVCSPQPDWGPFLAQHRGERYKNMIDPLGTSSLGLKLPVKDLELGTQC
Summary of the method: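 HEK293 cells stably transfected with GlyT-2 (Geneticin-selected polyclonal population) were plated on poly-L-lysine-coated plates in DMEM/10% FBS and incubated overnight. The [¹⁴C]glycine uptake SPA was then run as for JAR cells: uptake buffer, 10 min room-temperature preincubation, 3 h incubation at 37 °C.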

[3] = Metabolic stability in human liver microsomes assessed as parent compound remaining at 3 uM incubated for 15 mins by LC-MS analysis; assay type: ADME, Microsome; settings: for remaining at 0.25 h, 3 µM: liver microsomes, read-out: Stability
Summary of the method: (§1)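 Liver microsomes incubated with compound at 3 μM for 15 min. Parent compound remaining was quantified by LC-MS.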

[4] = Metabolic stability in rat liver microsomes assessed as parent compound remaining at 3 uM incubated for 15 mins by LC-MS analysis; assay type: ADME, Microsome; settings: for remaining at 0.25 h, 3 µM: liver microsomes, read-out: Stability; summary of the method: as §1
Cynomolgus monkey [5] = experiment: In vivo inhibition of glycine transporter-1 in cynomolgus monkey assessed as increase in CSF glycine level at 0.3 to 10 mg/kg, po measured at 2 to 4 hrs post dose by LC-MS/MS analysis; assay type: functional, organism-based; settings: Macaca fascicularis
Summary of the method: (§2)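 Cynomolgus monkeys, n = 3 per group, given oral doses of 0.4, 1.5, 4.7 or 15.7 μmol/kg. Vehicle was 5% Solutol / 20% Captisol in 25 mM PBS, pH 2. CSF (about 0.30 mL) was drawn through subcutaneous ports with a sterile Huber needle predose and at 0.5, 1, 2, 3, 4, 8, 12 and 24 h. Matched blood was taken at each time. Mean ± SD.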

Cynomolgus monkey [6] = experiment: In vivo inhibition of glycine transporter-1 in cynomolgus monkey assessed as increase in CSF glycine level at 0.3 to 10 mg/kg, po measured at 24 hrs post dose by LC-MS/MS analysis; assay type: functional, organism-based; settings: Macaca fascicularis; summary of the method: as §2
[7] = target: T3, Sodium- and chloride-dependent glycine transporter 1 (Homo sapiens) (UniProt P48067); experiment: Competitive inhibition of glycine transporter-1 (unknown origin) expressed in HEK293 cells at 12 to 108 nM in presence of [3H]glycine by scintillation proximity assay; assay type: cell-based
T3 sequence (whole entry): T1 sequence (P48067 whole entry)
Summary of the method: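 Whole-cell SPA glycine transport with transfected HEK-293 cells expressing GlyT-1. Increasing [³H]-glycine concentrations were run at several fixed inhibitor concentrations to derive B_max and K_d for glycine and judge the binding mode.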

[8] = Intrinsic clearance in human liver microsomes at 3 uM incubated up to 60 mins by LC-MS analysis; assay type: ADME, Microsome; settings: read-out: CLH
Summary of the method: (§3)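 Liver microsomes with a cofactor regeneration system and compound at 3 μM, incubated at 37 °C. Reactions were stopped at 0, 5, 15, 30, 45 and 60 min, in duplicate. Compound remaining was measured by LC-MS. ln(%remaining) was plotted against time, and the slope was normalized to protein to give CL_int. Testosterone at 10 μM served as control.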

[9] = Intrinsic clearance in rat liver microsomes at 3 uM incubated up to 60 mins by LC-MS analysis; assay type: ADME, Microsome; settings: read-out: CLH; summary of the method: as §3
[10] = Metabolic stability in human liver microsomes assessed as parent compound remaining at 3 uM incubated for 60 mins by LC-MS analysis; assay type: ADME, Microsome; settings: read-out: Stability

In the case of `Nc1cccc(Cl)c1C(=O)NCC1(N2CCN(S(=O)(=O)Cc3ccccc3)CC2)CCCCC1`, the IC50 [1] is reported as 9360 nM and the IC50 [2] is reported as over 75000 nM.

In the case of `Cn1cc(S(=O)(=O)N2CCN(C3(CNC(=O)c4c(Cl)cccc4OC(F)(F)F)CCC(F)(F)CC3)CC2)nn1`, the IC50 [1] is reported as 0.726 nM, the IC50 [2] is reported as over 75000 nM and the remaining at 0.25 h, 3 µM [3] is reported as 24%. The remaining at 0.25 h, 3 µM [4] was 87%.

With `CC(C)CS(=O)(=O)N1CCN(C2(CNC(=O)c3c(N)cccc3Cl)CCCCC2)CC1` the IC50 [2] was over 75000 nM.

Work on `Cn1cnc(S(=O)(=O)N2CCN(C3(CNC(=O)c4c(F)cccc4F)CCC(F)(F)CC3)CC2)c1` yielded an IC50 [1] of 18.3 nM, an IC50 [2] of over 75000 nM and a remaining at 0.25 h, 3 µM [3] of 72%. For the same compound, the remaining at 0.25 h, 3 µM [4] was 92%.

For `CC(NC(=O)c1ccc(C(F)(F)F)cc1Cl)C1(N2CCN(S(=O)(=O)c3cn(C)nn3)CC2)CCC(F)(F)CC1` (single isomer, unassigned; (+)), the inhibition (Cynomolgus monkey [5]) was “Active”, the inhibition (Cynomolgus monkey [6]) was “inactive” and the inhibition [7] was “Active”.

With `CCCS(=O)(=O)N1CCN(C2(CNC(=O)c3c(C)cc(F)cc3OC)CCC(F)(F)CC2)CC1` the IC50 [1] was 28.5 nM and the IC50 [2] was over 75000 nM.

In the case of `CCCS(=O)(=O)N1CCN(C2(CNC(=O)c3c(Cl)cccc3OC(F)(F)F)CCC(F)(F)CC2)CC1`, the IC50 [1] is reported as 29 nM and the IC50 [2] is reported as over 75000 nM.

Compound `CCCS(=O)(=O)N1CCN(C2(CNC(=O)c3ccc(C(F)(F)F)cc3C(F)(F)F)CCC(F)(F)CC2)CC1` has an IC50 [1] of 8.4 nM, an IC50 [2] of over 75000 nM and a microsomal CLint at 3 µM [8] of 19 µL/min/mg. For the same compound, the microsomal CLint at 3 µM [9] was 4.9 µL/min/mg.

`Cn1cc(S(=O)(=O)N2CCN(C3(CNC(=O)c4ccc(Cl)cc4Cl)CCC(F)(F)CC3)CC2)nn1` showed an IC50 [1] of 1.24 nM, a remaining at 0.25 h, 3 µM [3] of 46% and a remaining at 0.25 h, 3 µM [4] of 80%.

`CC(NC(=O)c1ccc(C(F)(F)F)cc1Cl)C1(N2CCN(S(=O)(=O)c3cn(C)nn3)CC2)CCC(F)(F)CC1.Cl` (racemic) showed an IC50 [1] of 1.03 nM, a Stability ([3]; microsomes, 0.25 h, 3 µM) of 54% and a Stability ([4]; microsomes, 0.25 h, 3 µM) of 66%.

In the case of `Cn1cnc(S(=O)(=O)N2CCN(C3(CNC(=O)c4ccc(Cl)cc4Cl)CCCCC3)CC2)c1`, the IC50 [1] is reported as 2.14 nM and the remaining at 1 h, 3 µM [10] is reported as 5%.

With `Cn1cc(S(=O)(=O)N2CCN(C3(CNC(=O)c4c(Cl)cccc4Cl)CCC(F)(F)CC3)CC2)nn1` the IC50 [1] was 1.27 nM, the IC50 [2] was over 75000 nM and the remaining at 0.25 h, 3 µM [3] was 33%. The remaining at 0.25 h, 3 µM [4] was 91%.

Work on `CCCS(=O)(=O)N1CCN(C2(CNC(=O)c3ccc(C(F)(F)F)cc3Cl)CCC(F)(F)CC2)CC1` yielded an IC50 [1] of 12.6 nM, a microsomal CLint at 3 µM [8] of 16 µL/min/mg and a microsomal CLint at 3 µM [9] of 11 µL/min/mg.

Work on `CCCS(=O)(=O)N1CCN(C2(CNC(=O)c3ccc(F)cc3Cl)CCC(F)(F)CC2)CC1` yielded an IC50 [1] of 38.4 nM and an IC50 [2] of over 75000 nM.
